# Measurements of several laboratories.
# Each line is one published result; the experiments were not run side by side.
# Target: Serine/threonine-protein kinase 33 (STK33, Homo sapiens, UniProt Q9BYT3)
Structure (SMILES),read-out,technique,tested at,remaining binding [%]
O=C(c1ccc(Nc2ncc(Cl)c(-c3cc4ccccc4s3)n2)cc1)N1CCC(N2CCCC2)CC1,binding,competition with immobilised ligand,1 µM,38
COc1ncc2cc3ccccc3nc2c1C#N,cell-free assay,competition with immobilised ligand,5 µM,91
CN(c1ccnc(CNc2nc(Nc3ccc4c(c3)CC(=O)N4)ncc2C(F)(F)F)n1)S(C)(=O)=O,cell-free assay,competition with immobilised ligand,1 µM,15
c1cncc(-c2cccc(Nc3nccc(NC4CCCCC4)n3)c2)c1,binding,competition with immobilised ligand,10 µM,44
FC(F)(F)Oc1cccc(-c2cnc3ccc(-c4ccncc4)nn23)c1,binding,competition with immobilised ligand,5 µM,72
c1cnn2ncc(-c3ccnc(N4CCC45COC5)n3)c2c1,binding,,1 µM,100
O=C(NCc1ncc(C(F)(F)F)cc1Cl)c1ccc2c(c1)C1(CCS(=O)(=O)CC1)[C@H](C1CC1)N2S(=O)(=O)c1ccc(F)cc1,cell-free assay,competition with immobilised ligand,1 µM,100
CN(CCCC(F)(F)F)c1nccc(-c2cnn3ncccc23)n1,binding,,1 µM,100
O=C(NCCCN1CCOCC1)c1ccc(Nc2nccc(-c3cc4ccccc4s3)n2)cc1,binding,competition with immobilised ligand,1 µM,80
CN([C@@H]1CCc2c(CC(=O)O)c3ccccc3n2C1)S(=O)(=O)c1ccc(F)cc1,cell-free assay,competition with immobilised ligand,1 µM,100
O=C(Nc1c[nH]nc1C(=O)NC1CCNCC1)c1cc(F)cc(F)c1,binding,competition with immobilised ligand,1 µM,100
C[C@H]1CCN(c2nccc(-c3cnn4ncccc34)n2)C1,binding,,1 µM,100
CC(=O)C1=C(C)N(c2cccc(C(F)(F)F)c2)C(=O)N[C@@H]1c1ccc(C#N)nc1,cell-free assay,competition with immobilised ligand,1 µM,91.6
O=C(NCCCN1CCOCC1)c1ccc(Nc2ncc(Cl)c(-c3ccc(Cl)s3)n2)cc1,binding,competition with immobilised ligand,1 µM,68
N[C@@H]1CCN(c2nccc(-c3cnn4ncccc34)n2)C1,binding,,1 µM,100
COc1cnc(Nc2cccc(S(N)(=O)=O)c2)nc1N1CCN(c2ccccc2)C(=O)C1,binding,competition with immobilised ligand,1 µM,93
CC1CCCN1c1nccc(-c2cnn3ncccc23)n1 (stereo not shown),binding,,1 µM,100
C=CC(=O)N1CCC(C(=O)NCC(=O)N2CCN(c3nc(-c4cnc(N)nc4C(F)F)nc(N4CCOCC4)n3)CC2)CC1,binding,competition with immobilised ligand,1 µM,100
CC(=O)N1CCC(c2ccc(C(=O)NC3=NCCN3)cc2C(F)(F)F)CC1,cell-free assay,competition with immobilised ligand,1 µM,100
CNC(=O)c1ccccc1Nc1cc(Nc2ccc(N3CCOCC3)cc2OC)ncc1C(F)(F)F,binding,competition with immobilised ligand,1 µM,< 10
O=C(O)c1cc(-c2ccc(C3CCNCC3)cc2)c2ccc(-c3ccc(C(F)(F)F)cc3)cc2c1,cell-free assay,competition with immobilised ligand,1 µM,100
CN(c1nccc(-c2cnn3ncccc23)n1)C1CC1,binding,,1 µM,100
